This note sets out measurements from article PMC2773129 (JACC. Cardiovascular imaging, 2009).

Usually tissue uptake stands for the percentage of the injected dose found per gram of tissue.

Data set [1] deals with atherosclerotic plaques, VCAM-1. As to the kind of experiment: Ex vivo uptake of 18F-4V in excised aortas. Further details: species or system mouse.
Data set [2] relates to infarcted myocardium, VCAM-1. In words: 18F-4V uptake after myocardial infarction. Format: in vivo, mouse. The following applies: mice 5 days after MI, without antibody blocking.
Data set [3] deals with rejected cardiac allograft, VCAM-1. As to the kind of experiment: 18F-4V uptake in heterotopic allograft heart transplant rejection. Type of data set: in vivo, mouse. The following applies: day 7 after heart transplantation.
Data set [4] can be described thus: Biodistribution by gamma counting of harvested organs. Type of data set: in vivo. The following applies: mouse, iv, 150 uCi, total radioactivity. An outline of the steps: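 Test compound (¹⁸F-labelled peptide, 150 μCi) injected into the tail vein of 6 wild-type mice under isoflurane anaesthesia. Mice were killed at 4 h and perfused with saline. Organs and feces were harvested and counted in a gamma counter. Counts were corrected for decay and residual injection-site activity and expressed as %ID per gram tissue, mean±SEM.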

The test system of data set [5] is VCAM-1 expression in atherosclerotic plaques. As to the kind of experiment: In vivo PET-CT imaging of aortic root. On the set-up: species or system mouse. The following applies: apoE-/- mice, PET-CT initiated 1 hour after injection, mean±SEM.

Bridges are numbered along the chain shown (N, C = ends). Roman numbers before positions name the chains, in order. Where no end group is shown, it is not given here. The star is where a group is joined. X1 = O=C(CON=Cc1ccc(F)cc1)*

In the case of “I: VHPKQHRGGSYKKK(X1) / II: VHPKQHRGGSYK / III: VHPKQHRGGSY / IV: VHPKQHRGGSY (amide I:12-IV:C, I:13-II:C, II:12-III:C) [^18F-4V]”, the “ex vivo %IDGT in murine atheroma” value in data set [1] (apoE-/- mice, ex vivo, mean±SEM) was 5.9±1.5 %IDGT. Moreover, in data set [1] (excised aortas, apoE-/- vs wild-type mice, p < 0.05), the “uptake in the aortic root, higher in apoE-/- mice compared to wild type” value was determined as 312%. The “infarct activity to background ratio” value in data set [2] stood at 3.1. Besides, the “graft to background ratio after pre-injection of VCAM-1 targeted antibody” value in data set [3] (pre-injection with VCAM-1 targeted antibody) stood at 1.4. Besides, the “graft to background ratio” value in data set [3] (without antibody blocking) is on record as 2.4. The tissue uptake at 4 h came to 1.3 ± 0.4 %ID/g in data set [4] (aorta); 1.3 ± 0.4 %ID/g in data set [4] (bone); 1.5 ± 0.5 %ID/g in data set [4] (esophagus); 1.7 ± 0.1 %ID/g in data set [4] (fat); 0.6 ± 0.2 %ID/g in data set [4] (heart); 13.2 ± 2.8 %ID/g in data set [4] (kidney). In addition, the tissue uptake at 4 h in data set [4] (large intestine) was found to be 1.4 ± 0.5 %ID/g; in data set [4] (liver), 3.7 ± 1.1 %ID/g; in data set [4] (lung), 2.2 ± 0.8 %ID/g; in data set [4] (lymph node) it was 3.7 ± 0.3 %ID/g; in data set [4] (skeletal muscle), 0.7 ± 0.3 %ID/g; in data set [4] (skin), 1.7 ± 0.6 %ID/g. The tissue uptake at 4 h in data set [4] (small intestine) is 1.9 ± 0.4 %ID/g; in data set [4] (spleen), 2.1 ± 0.6 %ID/g; in data set [4] (stomach), 1.7 ± 1.1 %ID/g; in data set [4] (thymus), 0.9 ± 0.3 %ID/g; in data set [4] (whole blood) it was 1.5 ± 0.4 %ID/g. Also, the dose excreted at 4 h in data set [4] (feces) is 0.2 ± 0.1%. Moreover, the “PET signal in murine atheroma (standard uptake value)” value in data set [5] is recorded as 0.31±0.02 SUV.
